Assay outcomes (PubChem)
Shown are actives, neighbours in structure and some others; about 5.9% of the full set was active somewhere.
IDH1 mut inh: blocks human IDH1 R132H reductase activity. O75874. diaphorase/resazurin fluorescence, 60 min. inhibition, % at 10 µM. 70,000 tested, 0.18% active. AID 624101; in the data active means inhibition above about 34%; inconclusive means no clear call, values can overlap the other calls; inactive means below about 11%
T cruzi growth-1: blocks T. cruzi growth in NIH3T3 culture. T. cruzi beta-gal in NIH3T3, GalScreen luminescence, 90 h. inhibition, % at 8.34 µM. 77,000 tested, 5.9% active. AID 624255;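 active means mean inhibition above about 93%, with at least 55% of replicates each passing it, limit read from the data, passing the limit was not always enough; inconclusive means only one of those two conditions holds; inactive means neither condition holds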
GASC1 inh: KDM4C (human) demethylase inhibition. AID 720574. GST-KDM4C 2-372, H3K9me3 peptide, LANCE TR-FRET. inhibition, % at 12.5 µM. Q9H3R0. 96,000 tested, 0.15% active;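 active means mean replicate inhibition above about 25%, with at least 55% of replicates also reaching it, limit read from the data, passing the limit was not always enough; inconclusive means only one of those two conditions met; inactive means neither condition met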
Target sequence (Q9H3R0 2-372 limits assumed): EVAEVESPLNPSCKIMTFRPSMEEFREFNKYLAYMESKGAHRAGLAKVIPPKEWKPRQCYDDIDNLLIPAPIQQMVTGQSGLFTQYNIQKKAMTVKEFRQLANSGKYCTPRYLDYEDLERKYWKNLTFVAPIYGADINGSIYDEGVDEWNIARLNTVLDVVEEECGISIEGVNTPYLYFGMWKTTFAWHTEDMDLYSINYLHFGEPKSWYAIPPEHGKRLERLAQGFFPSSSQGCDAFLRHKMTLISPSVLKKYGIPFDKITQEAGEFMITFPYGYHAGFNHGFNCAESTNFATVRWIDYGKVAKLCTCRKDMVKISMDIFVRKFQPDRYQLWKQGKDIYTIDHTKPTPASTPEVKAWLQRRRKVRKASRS
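Test system: N-terminal GST-fused human GASC-1 (KDM4C) fragment, residues 2-372; quantity: GASC-1 enzyme at 10 nM final in reaction; dosing: single dose; schedule: 30 min demethylation and 1 h detection at room temperature; signal: LANCE TR-FRET, excitation 340 nm, emissions 618 and 671 nm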
Pf Dd2 growth: blocks growth of Plasmodium falciparum Dd2 parasites | P. falciparum Dd2 growth, SYBR Green, 72 h; hits give low values | activity change, % at 10 µM | AID 1159554 | 94,000 tested, 2.3% active; in the data active means activity change below about -80%; inconclusive means no clear call, values can overlap the other calls
T cruzi growth-2: Trypanosoma cruzi proliferation inhibition | shares compounds with T cruzi growth-1 | T. cruzi beta-gal in NIH3T3, GalScreen luminescence, 90 h | inhibition, % at 8.35 µM | 5,600 tested, 72% active;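 active means mean replicate inhibition above about 95% and at least 55% of replicates individually reaching it, limit read from the data; inconclusive means only one of the two criteria is met; inactive means neither criterion is met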
T cruzi growth-3: blocks T. cruzi growth in NIH3T3 host cells; T. cruzi beta-gal in NIH3T3, GalScreen luminescence, 90 h; 5,600 tested, 21% active; shares compounds with T cruzi growth-1; inhibition, % at 2.09 µM; AID 651740;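 active means mean inhibition above about 95%, with at least 55% of replicates also reaching it, limit read from the data; inconclusive means meets just one of the two conditions; inactive means meets neither condition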
NIH3T3 tox: kills mouse NIH/3T3 fibroblasts; shares compounds with T cruzi growth-1; NIH/3T3 viability, CellTiter-Glo ATP luminescence, 90 h; cytotoxicity (signal decrease), % at 8.35 µM; 5,600 tested, 14% active; AID 651742;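 active means mean signal decrease across replicates above about 35% based on untreated-well scatter, with enough replicates individually passing, limit read from the data; inconclusive means no rule stated though some were filed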
NIH3T3 tox 2: NIH/3T3 (mouse) viability loss | shares compounds with T cruzi growth-1 | NIH/3T3 viability, CellTiter-Glo ATP luminescence, 90 h | inhibition, % at 24.9 µM | 5,600 tested, 56% active | AID 651744;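 active means mean loss of cell viability signal at or above a set limit, and enough replicates individually reaching it; inconclusive means meets only the mean limit or only the replicate share; inactive means meets neither condition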
Hits are given with their value.

`COC(=O)[C@@H]1[C@@H](CO)[C@@H]2Cn3c(ccc(-c4ccccc4OC)c3=O)[C@@H]2N1CC1CCCCC1` gave GASC1 inh inactive and Pf Dd2 growth inactive.
Screening COc1ccc(S(=O)(=O)Nc2cccc3c2O[C@H](CN(C)Cc2ccc(C(=O)O)cc2)[C@H](C)CN([C@@H](C)CO)C3=O)cc1 returned IDH1 mut inh inactive, T cruzi growth-1 inconclusive, GASC1 inh inactive, Pf Dd2 growth inactive, T cruzi growth-2 inactive, T cruzi growth-3 inactive, NIH3T3 tox inactive and NIH3T3 tox 2 inactive.
Screening N#C[C@@H]1[C@H](c2ccc(C#CC3CC3)cc2)[C@@H](CO)N1S(=O)(=O)c1ccccc1 returned T cruzi growth-1 inconclusive, GASC1 inh inactive, Pf Dd2 growth inactive, T cruzi growth-2 103, T cruzi growth-3 109, NIH3T3 tox inactive and NIH3T3 tox 2 inactive.
For Cc1ccc(-c2ccc3c(c2)O[C@@H](CN(C)C(=O)NC(C)C)[C@H](C)CN([C@@H](C)CO)S3(=O)=O)cc1 the results were IDH1 mut inh inactive, T cruzi growth-1 inactive, GASC1 inh inactive and Pf Dd2 growth inactive.
`COC(=O)C(C(CO)Cc1ccc(O)c(OC)c1)C(O)c1ccc(O)c(OC)c1` (stereo not drawn) gave IDH1 mut inh inactive.
For COc1ccc2c3c([nH]c2c1)[C@@H](CO)N(C(=O)Nc1ccc(F)cc1)CC31CCN(S(=O)(=O)c2cccc(C)c2)CC1 the results were GASC1 inh inactive and Pf Dd2 growth inactive.
Cn1c(SCC(=O)Nc2ccccc2Cl)nnc1-c1cccc([N+](=O)[O-])c1 was read as IDH1 mut inh inactive.
For O=C(C1CCCCC1)N1CC[C@@H]2[C@H]1c1cc(C#Cc3ccc(F)cc3)ccc1N[C@@H]2CO the results were T cruzi growth-1 106, GASC1 inh inactive, Pf Dd2 growth inactive, T cruzi growth-2 104, T cruzi growth-3 inactive, NIH3T3 tox inactive and NIH3T3 tox 2 104.
For CC1=C(/C=C/C(C)=C\C=C\C(C)=C\C(=O)Nc2ccc(O)cc2)C(C)(C)CCC1 the results were IDH1 mut inh inactive.
For CCOc1ccc(C(Nc2cccc(C)n2)c2ccc3ccc(C)nc3c2O)cc1 (stereo not drawn) the results were IDH1 mut inh inactive.
For CC(C)C#Cc1ccc2c(c1)O[C@H](CN(C)C(=O)c1cccnc1)[C@@H](C)CN([C@H](C)CO)S2(=O)=O the results were IDH1 mut inh inactive, T cruzi growth-1 inactive, GASC1 inh inactive and Pf Dd2 growth inactive.
Cn1cnc(S(=O)(=O)N2CC[C@@H]3[C@@H](CO)Nc4ccc(-c5ccc(F)cc5)cc4[C@@H]32)c1 was read as T cruzi growth-1 inconclusive, GASC1 inh inactive, Pf Dd2 growth inactive, T cruzi growth-2 105.2, T cruzi growth-3 inactive, NIH3T3 tox inactive and NIH3T3 tox 2 inactive.
For O=C(C1CCCC1)N1CC[C@@H]2[C@@H](CO)Nc3ccc(-c4cccc(F)c4)cc3[C@@H]21 the results were GASC1 inh inactive and Pf Dd2 growth inactive.
Cc1ccccc1-c1ccc([C@H]2[C@H](CO)N3CCCCN(S(C)(=O)=O)C[C@@H]23)cc1 was read as T cruzi growth-1 108.9, GASC1 inh inactive, Pf Dd2 growth inactive, T cruzi growth-2 95.8, T cruzi growth-3 inactive, NIH3T3 tox inactive and NIH3T3 tox 2 35.5.
For COc1ccc(-c2ccc([C@H]3[C@@H](CO)N(C(=O)CN(C)C)[C@H]3C#N)cc2)cc1 the results were IDH1 mut inh inactive, T cruzi growth-1 105, GASC1 inh inactive, Pf Dd2 growth inactive, T cruzi growth-2 109, T cruzi growth-3 inactive, NIH3T3 tox inactive and NIH3T3 tox 2 inconclusive.
`CNC(=O)CN(c1cccc(Cl)c1Cl)S(=O)(=O)c1ccccc1` gave IDH1 mut inh inactive.
Screening C[C@@H]1CN([C@@H](C)CO)S(=O)(=O)c2ccc(C3=CCCCC3)cc2O[C@H]1CN(C)S(=O)(=O)c1ccc(F)cc1 returned T cruzi growth-1 121.4, GASC1 inh inactive, Pf Dd2 growth inactive, T cruzi growth-2 103.6, T cruzi growth-3 inactive, NIH3T3 tox inactive and NIH3T3 tox 2 30.6.
`C[C@H](CO)N1C[C@H](C)[C@@H](CN(C)Cc2ccccc2F)Oc2ncc(/C=C/c3ccccc3)cc2C1=O` gave IDH1 mut inh inactive, T cruzi growth-1 120, GASC1 inh inactive, Pf Dd2 growth inactive, T cruzi growth-2 108, T cruzi growth-3 inactive, NIH3T3 tox inactive and NIH3T3 tox 2 104.
Screening CN(C)CC(=O)N1CC[C@@H]2[C@H]1c1cc(-c3ccccc3F)ccc1N(C)[C@@H]2CO returned T cruzi growth-1 113, GASC1 inh inactive, Pf Dd2 growth inactive, T cruzi growth-2 102, T cruzi growth-3 inactive, NIH3T3 tox inactive and NIH3T3 tox 2 24.
`O=C(c1ccccn1)N1CC[C@@H]2[C@H](CO)Nc3ccc(-c4ccccc4F)cc3[C@@H]21` gave T cruzi growth-1 inactive, GASC1 inh inactive and Pf Dd2 growth inactive.
COc1ccccc1CN1C[C@@H]2N[C@H](C1)C2c1ccc(-c2cccc(C#N)c2)cc1 (stereo partly drawn) was read as GASC1 inh inactive and Pf Dd2 growth inactive.
`Cc1ccc(-c2ccc([C@@H]3[C@@H](CO)N4CCCCN(C(=O)c5ccc(F)cc5)C[C@@H]34)cc2)cc1` gave T cruzi growth-1 106.6, GASC1 inh inactive, Pf Dd2 growth inactive, T cruzi growth-2 101.0, T cruzi growth-3 inactive, NIH3T3 tox inactive and NIH3T3 tox 2 56.7.
Screening C[C@H]1CN([C@@H](C)CO)C(=O)c2cccc(NC(=O)Nc3ccccc3)c2O[C@@H]1CN(C)Cc1ccc(C(=O)Nc2ccccc2N)cc1 returned T cruzi growth-1 99.7, GASC1 inh inactive, Pf Dd2 growth -87.7, T cruzi growth-2 101.4, T cruzi growth-3 98.5, NIH3T3 tox inconclusive and NIH3T3 tox 2 79.9.
Cc1ccccc1-c1nc(S(=O)(=O)c2ccc(Cl)cc2)c(NCC2CCCO2)o1 (stereo not drawn) was read as IDH1 mut inh inactive.
Screening CC(C)C(=O)Nc1ccc2c(c1)C(=O)N(C)[C@@H]1CC[C@@H](CC(=O)NCc3ccc(F)cc3)O[C@H]1CO2 returned T cruzi growth-1 inactive, GASC1 inh inactive and Pf Dd2 growth inactive.
For O=C(c1ccc(F)cc1)N1CCCCN2[C@H](C1)[C@H](c1ccc(/C=C/c3ccccc3)cc1)[C@@H]2CO the results were T cruzi growth-1 inconclusive, GASC1 inh inactive, Pf Dd2 growth inactive, T cruzi growth-2 inconclusive, T cruzi growth-3 inactive, NIH3T3 tox inactive and NIH3T3 tox 2 103.
